{
  "source": "paper PMC2638640",
  "about": "(Toxicological Sciences, 2008)",
  "key": {"[1]": {"settings": "ref Doorn and Petersen, 2002, 2003; cited from earlier work"}, "[2]": {"experiment": "Rate constants for reaction of type 2 alkenes with cysteine sulfhydryl groups", "type": "physicochemical", "settings": "second-order rate of reaction with L-cysteine at pH 7.4", "how_it_was_run": "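L-Cysteine was incubated with molar excess of test alkene at pH 7.4 or 8.8, with remaining sulfhydryl measured over time by DTNB absorbance. Pseudo-first-order constants (k1) came from these plots, then second-order constants (k2). Thiolate-corrected constants via log(k k2) = log k2 + pKa – pH, taking sulfhydryl pKa 8.5; n = 4–6 at pH 7.4.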"}, "[3]": {"test_system": "membrane ^3H-DA transport in striatal synaptosomes", "experiment": "Inhibition of synaptosomal membrane ^3H-DA transport", "type": "biochemical, rat", "settings": "for effect on synaptosomal uptake: nonconjugated analogs, striatal synaptosomes; for effect of nucleophile on in vitro neurotoxicity of HNE: nucleophile 500μM, HNE-exposed striatal synaptosomes", "how_it_was_run": "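Striatal synaptosomes from adult male Sprague-Dawley rats (Percoll gradient, 15%/23% interface), 10 μg protein, were exposed 15 min at 30°C to graded concentrations of test compound or Krebs-HEPES buffer. Samples were washed, filter-trapped and superfused 3 min with 0.30μM 3H-DA. Uptake measured ± Na+ (choline substitution), by scintillation. IC50 (95% CI) by nonlinear regression; n = 4–6.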"}, "[4]": {"test_system": "^3H-DA transport in striatal synaptic vesicles", "experiment": "Inhibition of vesicular ^3H-DA transport", "type": "biochemical, rat", "settings": "nonconjugated analogs, data not shown", "how_it_was_run": "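Rat striatal synaptic vesicles (P5 pellet after osmotic shock of crude synaptosomes), 3 μg protein, were exposed 15 min to graded concentrations of test compound or assay buffer. They were then incubated 3 min at 30°C with Mg2+-ATP (2mM) and 0.30μM 3H-DA. Reaction stopped with cold buffer, followed by rapid filtration and scintillation counting. Nonspecific uptake: 4°C without Mg2+-ATP. IC50 (95% CI) by nonlinear regression; n = 3–5.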"}, "[5]": {"test_system": "total free sulfhydryl content in synaptosomes", "experiment": "Loss of free sulfhydryl groups in synaptosomes", "type": "biochemical, rat", "settings": "nonconjugated analogs, striatal synaptosomes", "how_it_was_run": "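Rat striatal synaptosomes (200 μg protein) were incubated 15 min with graded concentrations of test compound or control buffer, then solubilized in 1% SDS. DTNB (3mM) added; after 5 min equilibration at 25°C, absorbance read at 412 nm against a no-DTNB blank. Free thiol calculated from the extinction coefficient 1.36 × 10^4/M/cm; n = 4–6.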"}},
  "data": [
    {"compound": "CCCCCC(O)C=CC=O", "note": "(stereo not drawn) [HNE, 4-Hydroxy-2-nonenal]", "values": [
      {"measurement": "second-order rate constant k2 (mean ± SD), Cys toward HNE", "setting": "[1]", "result": "1.33 ± 0.083 M^∧(−1)s^∧(−1)"},
      {"measurement": "second-order rate constant k2 (mean ± SD), His toward HNE", "setting": "[1]", "result": "2.14 ± 0.312 × 10^−3 M^∧(−1)s^∧(−1)"},
      {"measurement": "second-order rate constant k2 (mean ± SD), Lys toward HNE", "setting": "[1]", "result": "1.33 ± 0.050 × 10^−3 M^∧(−1)s^∧(−1)"},
      {"measurement": "Log k2 (pH = 7.4)", "setting": "[2]", "result": 0.938}
    ]},
    {"compound": "CCC=O", "note": "[Propanal, propanal]", "values": [
      {"measurement": "effect on synaptosomal uptake", "setting": "[3]", "result": "did not affect"},
      {"measurement": "effect on vesicular uptake", "setting": "[4]", "result": "did not affect vesicular uptake"},
      {"measurement": "effect on synaptosomal sulfhydryl content", "setting": "[5]", "result": "did not affect"}
    ]},
    {"compound": "CC(=O)N[C@@H](CCCCN)C(=O)O", "note": "[NAL, N-acetyl-L-lysine]", "values": [
      {"measurement": "effect of nucleophile on in vitro neurotoxicity of HNE", "setting": "[3]", "result": "neither NAL nor carnosine affected the in vitro neurotoxicity of HNE"}
    ]},
    {"compound": "C=CC=O", "note": "[Acrolein, acrolein]", "values": [
      {"measurement": "Log k2 (pH = 7.4)", "setting": "[2]", "result": 2.596}
    ]},
    {"compound": "NCCC(=O)N[C@@H](Cc1cnc[nH]1)C(=O)O", "note": "[carnosine, β-alanyl-L-histidine]", "values": [
      {"measurement": "effect of nucleophile on in vitro neurotoxicity of HNE", "setting": "[3]", "result": "neither NAL nor carnosine affected the in vitro neurotoxicity of HNE"}
    ]},
    {"compound": "C=CC(C)=O", "note": "[MVK, methyl vinyl ketone]", "values": [
      {"measurement": "Log k2 (pH = 7.4)", "setting": "[2]", "result": 2.048}
    ]},
    {"compound": "CC(=O)N[C@@H](CS)C(=O)O", "note": "[NAC, N-acetyl-L-cysteine]", "values": [
      {"measurement": "effect of nucleophile on in vitro neurotoxicity of HNE", "setting": "[3]", "result": "significantly reduced HNE neurotoxicity"}
    ]},
    {"compound": "C=CCO", "note": "[Allyl alcohol, allyl alcohol]", "values": [
      {"measurement": "effect on synaptosomal uptake", "setting": "[3]", "result": "did not affect"},
      {"measurement": "effect on vesicular uptake", "setting": "[4]", "result": "did not affect vesicular uptake"},
      {"measurement": "effect on synaptosomal sulfhydryl content", "setting": "[5]", "result": "did not affect"}
    ]}
  ]
}
